Assay results taken from ChEMBL document CHEMBL1156500, “Characterization of the metabolic activation of hepatitis C virus nucleoside inhibitor beta-D-2'-Deoxy-2'-fluoro-2'-C-methylcytidine (PSI-6130) and identification of a novel active 5'-triphosphate species” (J Biol Chem, 2007).

Key:
Assay type in all cases: ADME, cell-based
Conditions in all cases: hepatocytes
[1] = tested on: Hepatocyte; assay: Drug uptake in human hepatocyte at 2 uM after 6 hrs assessed per 10^6 cells
Procedure, shortened: (§1)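 Primary human hepatocytes from 4 donors were plated at 1.5 million cells/well on collagen and recovered for ≥18 h. They were dosed with 3H-labelled drug at 2 μM (10 μCi/ml) for 1–72 h, in duplicate, at 37°C. Cold 60% methanol extracts were run on SAX ion-exchange HPLC with radiometric detection and compared with reference standards. Results are pmol/10^6 cells, mean ± S.D.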

[2] = tested on: Hepatocyte; assay: Drug uptake in human hepatocyte at 50 uM after 24 hrs assessed as 4-amino-1-((2R,3R,4R,5R)-3-fluoro-4-hydroxy-5-(hydroxymethyl)-3-methyl-tetrahydrofuran-2-yl)pyrimidin-2(1H)-one di phosphate level per 10^6 cells
Procedure, shortened: (§2)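 Primary human hepatocytes from 3 donors were plated on collagen and recovered for ≥18 h. They were exposed for 24 h, in duplicate, to 0–250 μM drug: 3H-labelled material diluted with unlabelled compound. Total intracellular radioactivity and individual phosphates were measured in methanol extracts by SAX HPLC with radiometric detection. Results are pmol/10^6 cells, mean ± S.D.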

[3] = tested on: Hepatocyte; assay: Drug uptake in human hepatocyte at 10 uM after 24 hrs assessed as 4-amino-1-((2R,3R,4R,5R)-3-fluoro-4-hydroxy-5-(hydroxymethyl)-3-methyl-tetrahydrofuran-2-yl)pyrimidin-2(1H)-one tri phosphate level per 10^6 cells; procedure, shortened: as §2
[4] = tested on: Hepatocyte; assay: Drug uptake in human hepatocyte at 2 uM after 48 hrs assessed as 4-amino-1-((2R,3R,4R,5R)-3-fluoro-4-hydroxy-5-(hydroxymethyl)-3-methyl-tetrahydrofuran-2-yl)pyrimitrin-2(1H)-one tri phosphate level per 10^6 cells; procedure, shortened: as §1
[5] = tested on: Hepatocyte; assay: Drug uptake in human hepatocyte at 250 uM after 24 hrs assessed as 1-((2R,3R,4R,5R)-3-fluoro-4-hydroxy-5-(hydroxymethyl)-3-methyl-tetrahydrofuran-2-yl)pyrimidine-2,4(1H,3H)-dione di phosphate level per 10^6 cells; procedure, shortened: as §2
[6] = tested on: Hepatocyte; assay: Drug uptake in human hepatocyte at 2 uM after 48 hrs assessed as 1-((2R,3R,4R,5R)-3-fluoro-4-hydroxy-5-(hydroxymethyl)-3-methyl-tetrahydrofuran-2-yl)[…] tri phosphate level per 10^6 cells; procedure, shortened: as §1
[7] = tested on: Hepatocyte; assay: Drug uptake in human hepatocyte at 2 uM after 72 hrs assessed per 10^6 cells; procedure, shortened: as §1
[8] = tested on: Hepatocyte; assay: Drug uptake in human hepatocyte at 2 uM after 72 hrs assessed as 4-amino-1-((2R,3R,4R,5R)-3-fluoro-4-hydroxy-5-(hydroxymethyl)-3-methyl-tetrahydrofuran-2-yl)pyrimitrin-2(1H)-one tri phosphate level per 10^6 cells; procedure, shortened: as §1
[9] = tested on: Hepatocyte; assay: Drug uptake in human hepatocyte at 25 uM after 24 hrs assessed as 4-amino-1-((2R,3R,4R,5R)-3-fluoro-4-hydroxy-5-(hydroxymethyl)-3-methyl-tetrahydrofuran-2-yl)pyrimidin-2(1H)-one di phosphate level per 10^6 cells; procedure, shortened: as §2
[10] = tested on: Hepatocyte; assay: Drug uptake in human hepatocyte at 2 uM after 24 hrs assessed as 1-((2R,3R,4R,5R)-3-fluoro-4-hydroxy-5-(hydroxymethyl)-3-methyl-tetrahydrofuran-2-yl)pyrimidine-2,4(1H,3H)-dione di phosphate level per 10^6 cells; procedure, shortened: as §2
[11] = tested on: Hepatocyte; assay: Drug uptake in human hepatocyte at 10 uM after 24 hrs assessed as 1-((2R,3R,4R,5R)-3-fluoro-4-hydroxy-5-(hydroxymethyl)-3-methyl-tetrahydrofuran-2-yl)pyrimidine-2,4(1H,3H)-dione di phosphate level per 10^6 cells; procedure, shortened: as §2
[12] = tested on: Hepatocyte; assay: Drug uptake in human hepatocyte at 10 uM after 24 hrs assessed per 10^6 cells; procedure, shortened: as §2
[13] = tested on: Hepatocyte; assay: Drug uptake in human hepatocyte at 2 uM after 6 hrs assessed as 1-((2R,3R,4R,5R)-3-fluoro-4-hydroxy-5-(hydroxymethyl)-3-methyl-tetrahydrofuran-2-yl)pyrimitrine-2,4(1H,3H)-trione tri phosphate level per 10^6 cells; procedure, shortened: as §1
[14] = tested on: Hepatocyte; assay: Drug uptake in human hepatocyte at 2 uM after 16 hrs assessed as 1-((2R,3R,4R,5R)-3-fluoro-4-hydroxy-5-(hydroxymethyl)-3-methyl-tetrahydrofuran-2-yl)[…] tri phosphate level per 10^6 cells; procedure, shortened: as §1
[15] = tested on: Hepatocyte; assay: Drug uptake in human hepatocyte at 250 uM after 24 hrs assessed as 4-amino-1-((2R,3R,4R,5R)-3-fluoro-4-hydroxy-5-(hydroxymethyl)-3-methyl-tetrahydrofuran-2-yl)pyrimidin-2(1H)-one di phosphate level per 10^6 cells; procedure, shortened: as §2
[16] = tested on: Hepatocyte; assay: Drug uptake in human hepatocyte at 2 uM after 48 hrs assessed per 10^6 cells; procedure, shortened: as §1
[17] = tested on: Hepatocyte; assay: Drug uptake in human hepatocyte at 50 uM after 24 hrs assessed as 1-((2R,3R,4R,5R)-3-fluoro-4-hydroxy-5-(hydroxymethyl)-3-methyl-tetrahydrofuran-2-yl)pyrimidine-2,4(1H,3H)-dione di phosphate level per 10^6 cells; procedure, shortened: as §2
[18] = tested on: Hepatocyte; assay: Drug uptake in human hepatocyte at 250 uM after 24 hrs assessed as 1-((2R,3R,4R,5R)-3-fluoro-4-hydroxy-5-(hydroxymethyl)-3-methyl-tetrahydrofuran-2-yl)pyrimidine-2,4(1H,3H)-dione tri phosphate level per 10^6 cells; procedure, shortened: as §2
[19] = tested on: Hepatocyte; assay: Drug uptake in human hepatocyte at 25 uM after 24 hrs assessed per 10^6 cells; procedure, shortened: as §2
[20] = tested on: Hepatocyte; assay: (§3) Drug uptake in human hepatocyte at 2 uM after 24 hrs assessed per 10^6 cells
[21] = tested on: Hepatocyte; assay: as §3; remark: listed apart in the source
[22] = tested on: Hepatocyte; assay: Drug uptake in human hepatocyte at 100 uM after 24 hrs assessed as 1-((2R,3R,4R,5R)-3-fluoro-4-hydroxy-5-(hydroxymethyl)-3-methyl-tetrahydrofuran-2-yl)pyrimidine-2,4(1H,3H)-dione tri phosphate level per 10^6 cells; procedure, shortened: as §2
[23] = tested on: Hepatocyte; assay: Drug uptake in human hepatocyte at 50 uM after 24 hrs assessed as 1-((2R,3R,4R,5R)-3-fluoro-4-hydroxy-5-(hydroxymethyl)-3-methyl-tetrahydrofuran-2-yl)pyrimidine-2,4(1H,3H)-dione tri phosphate level per 10^6 cells; procedure, shortened: as §2

`C[C@@]1(F)[C@H](O)[C@@H](CO)O[C@H]1n1ccc(N)nc1=O` gave a Drug uptake [1] of 32.9 pmol, a Drug uptake [2] of 8.2 pmol and a Drug uptake [3] of 5.6 pmol. For the same compound, the Drug uptake [4] was 1.3 pmol, the Drug uptake [5] was 40.9 pmol and the Drug uptake [6] was 2 pmol. It also gave a Drug uptake [7] of 34.6 pmol, a Drug uptake [8] of 1 pmol and a Drug uptake [9] of 3.4 pmol. The Drug uptake [10] was 0.9 pmol, the Drug uptake [11] was 4.8 pmol and the Drug uptake [12] was 165.5 pmol. The Drug uptake [13] was 0.3 pmol, the Drug uptake [14] was 0.6 pmol and the Drug uptake [15] was 19.6 pmol. The Drug uptake [16] was 31.9 pmol, the Drug uptake [17] was 20.3 pmol and the Drug uptake [18] was 84 pmol. It also gave a Drug uptake [19] of 439.1 pmol, a Drug uptake [20] of 34.5 pmol and a Drug uptake [21] of 36.4 pmol. For the same compound, the Drug uptake [22] was 71.2 pmol and the Drug uptake [23] was 34.9 pmol.
